# Compound activity as filed in PubChem BioAssay.
# In the library only some 2.9% were active in any assay of this set; here they are far more common.
# TRPC4 act: TRPC4 (mouse) channel activation. HEK293 TRPC4beta/mu-opioid, Fluo4 calcium fluorescence; stronger effect = higher value. Q9QUQ5. hit rate 0.49% among 310,000. B-score at 10 µM;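 active means B-score above 5 SD of library B-scores, and initial fluorescence ratio not above library mean plus 5 SD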;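 further: positive B-score marks a calcium rise read as TRPC4 activation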
#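 system = HEK293 cells stably co-expressing mouse TRPC4beta and mu-opioid receptor | schedule = Fluo4 dye loading 45 min at room temperature, 110 s recording | measure = B-scored integrated calcium fluorescence ratio | signal = Fluo4 calcium-sensitive dye fluorescence, kinetic, 1 Hz baseline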
# TRPC4 potent: allosterically enhances the mouse TRPC4 cation channel; Q9QUQ5; hit rate 0.42% among 310,000; B-score at 10 µM; AID 2227; HEK293 TRPC4beta/mu-opioid, DAMGO EC20, Fluo-4 Ca2+ flux; stronger effect = higher value;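 active means B-score of calcium response area above 5 SD of library B-scores, with initial fluorescence ratio within 5 SD of library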;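 further: B-score of integrated fluorescence ratio over time as area under calcium response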
# TRPC6 act: activates the mouse TRPC6 cation channel; HEK293-TRPC6 membrane potential dye fluorescence; stronger effect = higher value; Q61143; B-score at 10 µM; hit rate 0.13% among 310,000;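 active means B-score of the integrated fluorescence ratio above library mean plus 3 SD, and starting fluorescence ratio within library mean plus 5 SD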;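 further: higher score means more depolarization so channel activation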
# Target sequence (Q61143 whole entry, looked up): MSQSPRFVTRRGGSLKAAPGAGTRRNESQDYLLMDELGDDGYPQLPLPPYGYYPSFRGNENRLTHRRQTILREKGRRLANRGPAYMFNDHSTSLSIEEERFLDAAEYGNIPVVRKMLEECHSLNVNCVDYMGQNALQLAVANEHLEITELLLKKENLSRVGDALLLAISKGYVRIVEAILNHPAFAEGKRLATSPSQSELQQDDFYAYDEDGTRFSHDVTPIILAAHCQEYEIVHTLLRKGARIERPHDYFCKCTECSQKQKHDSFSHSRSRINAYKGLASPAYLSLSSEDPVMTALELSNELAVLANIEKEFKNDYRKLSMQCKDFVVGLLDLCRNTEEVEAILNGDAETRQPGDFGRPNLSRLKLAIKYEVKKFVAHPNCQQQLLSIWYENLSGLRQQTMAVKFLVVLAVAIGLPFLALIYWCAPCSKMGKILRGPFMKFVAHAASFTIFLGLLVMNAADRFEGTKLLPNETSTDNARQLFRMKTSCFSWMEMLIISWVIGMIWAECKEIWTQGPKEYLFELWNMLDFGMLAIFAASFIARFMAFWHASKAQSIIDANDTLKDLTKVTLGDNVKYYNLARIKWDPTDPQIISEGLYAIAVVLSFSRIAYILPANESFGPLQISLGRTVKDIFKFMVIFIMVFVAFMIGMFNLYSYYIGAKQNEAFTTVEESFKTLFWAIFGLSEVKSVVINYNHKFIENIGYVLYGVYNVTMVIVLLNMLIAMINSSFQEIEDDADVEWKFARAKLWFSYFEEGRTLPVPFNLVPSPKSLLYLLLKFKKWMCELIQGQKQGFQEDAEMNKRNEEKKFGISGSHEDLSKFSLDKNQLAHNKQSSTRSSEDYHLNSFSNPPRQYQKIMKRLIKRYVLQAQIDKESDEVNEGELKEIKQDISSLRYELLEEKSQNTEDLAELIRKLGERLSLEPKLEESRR
# TRPC6 inh: blocks the mouse TRPC6 cation channel. HEK293-TRPC6, membrane potential dye, ACh-evoked depolarization; stronger effect = lower value. B-score at 10 µM. hit rate 1.1% among 310,000. AID 2553;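 active means B-score under library mean minus 3 SD, initial fluorescence not abnormally high, positive integrated signal ratio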;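 further: B-score derived from integrated fluorescence ratio over the kinetic read; more negative B-score means stronger inhibition of depolarization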
# TRPC4 block: inhibitors of mouse TRPC4 channel. Q9QUQ5. hit rate 0.39% among 300,000. B-score at 10 µM. HEK293 TRPC4beta/mu-opioid, DAMGO-evoked Fluo4 calcium flux; stronger effect = lower value. AID 2247;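 active means B-score over 3 SD under the library average, no early fluorescence shift, positive overall ratio signal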
#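 Assay system: Stable TRPC4beta/mu-opioid receptor HEK293 cells | Reagent: DAMGO in two steps, submaximal then maximal | Compound dosing: Single concentration per test compound | Signal: Fluo4 Ca2+ flux fluorescence | Evaluation: Per-well B score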
# Kir21 block: Kir2.1 (mouse) channel inhibition; P35561; HEK293-Kir2.1, FluxOR thallium flux fluorescence; stronger effect = lower value; B-score at 10 µM; hit rate 0.85% among 310,000; AID 1672;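 active means fluorescence ratio B-score at or below minus 3 SD of library scores, with starting-brightness B-score within 2 SD, cut at about -4.2 in these data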;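 further: channel flux triggered by added potassium and thallium sulfate stimulus; B-score of peak minus minimum fluorescence over baseline after thallium stimulus; more negative B-score means stronger Kir2.1 block with less thallium influx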
# TRPC4 spec 2: second selectivity test of TRPC6 inhibitors: effect on mouse TRPC4; HEK293 TRPC4/MOR, membrane potential dye fluorescence; channel activated by saturating DAMGO dose; inhibition, % at 10 µM; hit rate 42% among 920; shares compounds with TRPC6 inh;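 active means compounds whose fluorescence signal differed from control wells by over 3 SD, either direction, in both duplicate plates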
# TRPC4 spec: tests whether TRPC6 inhibitors also affect mouse TRPC4; activity change, negative = inhibition, % at 10 µM; hit rate 61% among 920; shares compounds with TRPC6 inh; AID 2777; HEK293 TRPC4/mu-opioid, membrane potential fluorescence;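 active means rise or fall in signal beyond 3 SD of buffer-only wells in both replicate plates, either sign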;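 further: integrated kinetic ratio of fluorescence range over baseline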
# HEK293 MPD ctr 2-1: second check of TRPC6 inhibitor effects in parental HEK293 cells | signal change vs control, % at 10 µM | AID 2779 | hit rate 31% among 920 | parental HEK293 membrane potential dye fluorescence; maximal acetylcholine challenge after compound addition | shares compounds with TRPC6 inh;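 active means membrane potential signal moving either way by over 3 SD of the maximum-effect control, in both duplicate plates, meaning non-specific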
# HEK293 MPD ctr-1: checks TRPC6 inhibitor effects in parental HEK293 cells; shares compounds with TRPC6 inh; parental HEK293 membrane potential dye fluorescence; membrane potential signal change, % at 10 µM; hit rate 60% among 920;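 active means membrane potential signal shifting up or down by more than 3 SD of buffer-only wells, on both duplicate plates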
# HEK293 MPD ctr-2: counter-screen for TRPC6 modulators: effect in parental HEK293 cells; membrane potential signal change, % at 10 µM; membrane potential dye fluorescence; shares compounds with TRPC6 inh; hit rate 51% among 2,400;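 active means membrane potential signal moves up or down beyond 5 SD from buffer-only wells, on both duplicate plates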
# HEK293 MPD ctr 2-2: second check of TRPC6 modulator effects in parental HEK293 cells; membrane potential dye fluorescence; after compound, maximal acetylcholine stimulation; shares compounds with TRPC6 inh; hit rate 14% among 2,400; inhibition, % at 10 µM; AID 488926;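 active means membrane potential signal drops by more than 5 SD from the mean control signal, in both duplicate plates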;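 further: plate controls were acetylcholine ECmax control wells for no effect and buffer only wells for full effect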
# TRPC4 ctr mod: mouse TRPC4 off-target activity of TRPC6 modulators; HEK293 TRPC4/mu-opioid, membrane potential fluorescence; percent change from control (negative = decrease, positive = increase), % at 10 µM; hit rate 69% among 2,400; AID 488927; shares compounds with TRPC6 inh;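 active means membrane potential signal moved up or down beyond 5 SD of buffer control wells, in both duplicate plates, actives on both sides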;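 further: plate controls were assay buffer wells for no effect and DAMGO maximal-effect wells for full effect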
# TRPC4 ctr inh 2: second selectivity test of TRPC6 modulators against mouse TRPC4 | hit rate 55% among 2,400 | shares compounds with TRPC6 inh | HEK293 TRPC4/mu-opioid, membrane potential dye fluorescence; stimulated with maximal-effect DAMGO | inhibition, % at 10 µM | AID 488928;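 active means drop in membrane potential signal beyond 5 SD of the control wells in both duplicate plates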;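 further: TRPC4 counter screen for TRPC6 hits run under conditions tuned for TRPC6 not TRPC4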
# TRPC6 block conf: confirmation of mouse TRPC6 inhibitors; inhibition, % at 10 µM; HEK293-TRPC6, membrane potential dye, ACh-evoked depolarization; hit rate 43% among 3,300; shares compounds with TRPC6 inh;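 active means fluorescence ratio falls more than 5 SD below the full-stimulation control mean, in both duplicate runs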;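 further: integrated fluorescence ratio of peak minus minimum over baseline after agonist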
# TRPC6 act confirm: confirmation of mouse TRPC6 activators; shares compounds with TRPC6 inh; activation, % at 10 µM; hit rate 11% among 2,800; AID 488961; HEK293-TRPC6 membrane potential dye fluorescence, FDSS;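 active means ratio signal rise beyond 5 SD above unstimulated control wells' mean, seen in both duplicate runs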;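 further: plate controls were buffer EC0 wells for no effect and acetylcholine ECmax response for full effect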
# Starred values were filed as active, the others as inactive; i = inactive; . = no result given.
SMILES,TRPC4 act,TRPC4 potent,TRPC6 act,TRPC6 inh,TRPC4 block,Kir21 block,HEK293 MPD ctr-2,HEK293 MPD ctr 2-2,TRPC4 ctr mod,TRPC4 ctr inh 2,TRPC6 block conf,TRPC6 act confirm,others
O=C(NC1CCCC1)C(c1ccccc1)N(Cc1cccnc1)C(=O)Cc1cccs1 (centres undefined),i,i,i,-6.1*,i,1.6,194%*,i,50%*,i,i,.,
CCN1C(=O)/C(=C/C=C2\N(CC)c3cc(S(=O)(=O)N(C)C)ccc3N2c2ccccc2)SC1=S,i,20*,16*,i,i,-1.5,366%*,i,87%*,i,i,i,
CN(CCCNC(=O)c1cccn2c(=O)c3ccccc3nc12)Cc1ccccc1,i,i,i,-6.3*,i,0.85,-136%*,i,-32%*,62%*,46%*,i,
CN(C)CCCN(C(=O)COc1ccccc1)c1nc2c(F)cccc2s1,i,i,i,-5*,i,0.06,i,i,-16%*,84%*,38%*,i,
Cc1ccc(C(c2c(C)nn(-c3ccccc3)c2N)c2c(C)nn(-c3ccccc3)c2N)cc1,i,i,i,i,i,-0.36,.,.,.,.,.,.,
CCN(CC)CCNc1nc(-n2nc(C)cc2C)nc2sc3c(c12)CC(C)(C)OC3,i,i,i,-6.3*,i,-3.5,i,i,i,40%*,i,i,
O=C(c1cc([N+](=O)[O-])ccc1N1CCOCC1)N1CCN(c2ccccc2)CC1,i,i,i,i,i,3,.,.,.,.,.,.,
Cc1ccc(OCC(=O)c2ccc3c(c2)CCCC3)cc1C,i,i,i,i,i,1.1,.,.,.,.,.,.,
COc1cc2c(cc1O)CC[n+]1cc3c(OC)c(OC)ccc3cc1-2,i,i,i,-7.4*,i,-0.08,.,.,.,.,i,i,TRPC4 spec 2=i;TRPC4 spec=-9.5%*;HEK293 MPD ctr 2-1=-66%*;HEK293 MPD ctr-1=i
CCC(=O)NC(=S)NNC(=O)c1ccc(OC)cc1,i,i,i,i,i,-0.63,.,.,.,.,.,.,
NC(=O)COC(=O)c1cc(-c2cccs2)nn1-c1ccccc1,i,i,i,i,.,-0.12,.,.,.,.,.,.,
CCN(CC)CCNC(=O)c1ccc2c(=O)n(CCc3ccccc3)c(=O)[nH]c2c1,i,i,i,i,i,0.58,.,.,.,.,.,.,
CCC(=O)Nc1ccc(Cl)c(NC(=O)c2ccc(Br)o2)c1,i,i,i,i,i,2.6,.,.,.,.,.,.,
CCN(CC)CCNC(=O)c1ccc(NC(=O)c2ccc(Cl)c(S(=O)(=O)N3CCCCCC3)c2)cc1,i,i,i,-6*,i,0.01,113%*,76%*,12%*,i,42%*,.,
N=c1c(-c2nc3ccccc3[nH]2)cc(C(=O)c2cccs2)nn1-c1ccc(Cl)cc1,i,i,i,-6.2*,i,0.05,i,i,-19%*,56%*,i,i,
CCOc1cc(N2CCOCC2)c(OCC)cc1NC(=O)Cc1cccc(OC)c1,i,i,i,i,i,0.37,.,.,.,.,.,.,
COC(=O)c1ccc(NC(=O)c2cc3sccc3n2C)cc1,i,i,i,i,i,1.4,.,.,.,.,.,.,
CCOCCCn1c(=NC(=O)c2cccnc2)c(C(=O)OCC)cc2c(=O)n3ccccc3nc21,i,i,i,i,i,0,.,.,.,.,.,.,
Cc1nc(SCC(=O)c2ccccc2)c(C#N)c(-c2ccco2)c1C(=O)NCc1ccco1,i,i,14*,i,i,0.21,220%*,i,16%*,i,i,52%*,
CCC(=O)N1CCN(CCN=CC2=C(O)CC(C)(C)CC2=O)CC1,i,i,i,i,i,-0.03,.,.,.,.,.,.,
CN(c1ccccc1)c1nc(N)c([N+](=O)[O-])c(Nc2ccccc2F)n1,i,i,i,i,i,-1.6,.,.,.,.,.,.,
COc1ccc[nH]c1=O,i,i,i,-6*,i,-0.13,i,i,i,i,i,i,
Cc1cc(C)n(-c2nc(NCCCN(C)C)c3c4c(sc3n2)COC(C)(C)C4)n1,i,i,i,-7.6*,i,-0.32,.,.,.,.,i,i,TRPC4 spec 2=i;TRPC4 spec=-11%*;HEK293 MPD ctr 2-1=i;HEK293 MPD ctr-1=-188%*
CC(=O)Nc1cccc(C(=O)/C=C/c2ccc(C)cc2)c1,i,i,i,i,i,-0.97,.,.,.,.,.,.,
Cc1cccc(-c2noc(CNC(=O)COc3ccccc3C)n2)c1,i,i,i,i,i,-0.22,.,.,.,.,.,.,
Cc1ccc(NCc2nnc(SCCN3CCCCC3)n2CC2CCCO2)c(C)c1 (centres undefined),i,i,i,-5.7*,i,-0.52,i,i,16%*,35%*,41%*,i,
Cc1ccc(-n2ncc(C(=O)N3CCN(C(=O)c4ccco4)CC3)c2-n2cccc2)cc1,i,i,i,-5.3*,i,-0.86,i,i,9.0%*,i,59%*,.,
